Data set [1] can be described thus: Toxicity in Artemia salina assessed as mortality at 10 ug/ml after 24 hrs by Meyer method. The following applies: at 10 µg/mL. The essentials:
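Brine shrimp test after Meyer, modified. Artemia salina eggs were hatched in artificial seawater. Tubes held 30–40 nauplii in 4.95 mL seawater, plus 50 µL DMSO solution of compound (final 10 µg/mL). Elaiophylin was the positive control and DMSO alone the negative control. Mortality was scored after 24 h.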

For another data set, the system named is HL-60. The data set is described as follows: Cytotoxicity against human HL-60 cells assessed as reduction in cell viability after 48 hrs by AlamarBlue assay. Type of data set: functional, cell-based. The method in brief:
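HL-60 cells grown at 37 °C, 5% CO2, seeded at 2 x 10⁵ cells/mL. Compound in DMSO was dispensed acoustically at 10 concentrations (top 10 µM, 1:2 dilutions). After 48 h, AlamarBlue was added for a further 5 h and fluorescence read (ex 544/em 590 nm). DMSO-only wells served as maximal growth; medium-only wells gave background correction.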
(Alamar Blue is a resazurin reagent that responds to reducing activity.)

A further data set has as its system Vibrio anguillarum. Description: Antimicrobial activity against Vibrio anguillarum 90-11-287 assessed as reduction in microbial growth after 24 hrs by agar well diffusion assay. The class given is functional, organism-based. The method in brief:
(§1)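 Agar well diffusion on Instant Ocean agar (3% Instant Ocean, 3.33 g/L casamino acids, 4 g/L glucose, 10 g/L agar) seeded with pathogen. Wells 4 mm in diameter, 32-38 mm apart, each got 30 µL of a 100 µg/100 µL MeOH solution. Medium and MeOH wells were controls; the positive control was sterile-filtered supernatant of tropodithietic acid-producing Phaeobacter inhibens DSM17395. Incubated 24 h at 25 °C; inhibition zone diameter measured.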
On the technique in general: Agar diffusion results depend on both activity and mobility in agar.

Another data set concerns Staphylococcus aureus. The data set is described as follows: Antimicrobial activity against Staphylococcus aureus 8325 assessed as reduction in microbial growth after 24 hrs by agar well diffusion assay. The class given is functional, organism-based. The method in brief: as §1
In the next data set the test system is Candida albicans. The data set is described as follows: Antifungal activity against Candida albicans IBT 654.38 assessed as reduction in microbial growth after 16 to 24 hrs by agar well diffusion assay. The class given is functional, organism-based. The following applies: time 16-24 hrs, in the assay text read “paper disk diffusion assay” for “agar well diffusion assay”. The essentials: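 Disk diffusion: a glucose–peptone agar base layer (pH 4.8) was inoculated with the yeast. 6 mm paper disks carried 80 µg compound applied in CH2Cl2 and were dried under sterile conditions before placing. Incubated 28 °C for 16–24 h; inhibition zone diameter measured.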

Each structure is given as a SMILES string. Calls of active or inactive are those of the source. No cut-off for these calls is given here.

Regarding `CC[C@@H]1[C@@H](C)O[C@@](O)([C@@H](C)[C@H](O)[C@H](C)[C@H]2OC(=O)/C=C/C=C/[C@H](C)[C@@H]([C@@H](C)[C@@H](O)[C@H](C)[C@@]3(O)C[C@@H](O[C@H]4C[C@H](O)[C@H](O)[C@H](C)O4)[C@H](CC)[C@@H](C)O3)OC(=O)/C=C/C=C/[C@@H]2C)C[C@H]1O[C@H]1C[C@H](O)[C@H](O)[C@H](C)O1`, the mortality (usually the share of the test organisms that died) at 24 h, 10 ug/ml in data set [1] stood at 78%.
On to `CCC(C)CCCCCCCCC/C=C\[N+]([O-])=N\[C@@H](C)C(=O)OC` (some centres undefined), for which the half-maximal inhibitory concentration (IC50) – broadly, the concentration needed to halve the response being measured – in the data set on HL-60 (Homo sapiens, HL-60, 48 h, read-out: IC50) is 2200 nM.
On to `COC(=O)[C@H](C)/N=[N+]([O-])/C=C\CCCCCCCCCC(C)C`, for which, in the data set on HL-60 (hl-60), the IC50 result is listed as “Nd(Unstable)”. Besides, the outcome with Vibrio anguillarum, in the data set with Staphylococcus aureus and in the data set on Candida albicans was inactive. In addition, the mortality at 24 h, 10 ug/ml in data set [1] came out at 100%.
As to `COC(=O)[C@H](C)/N=[N+]([O-])/C=C/CCCCCCCCCC(C)C`, the outcome in the data set on Vibrio anguillarum and in the data set on Staphylococcus aureus was inactive.

For the origin of these results see ChEMBL document CHEMBL4673305, “Azodyrecins A-C: Azoxides from a Soil-Derived Streptomyces Species” (J Nat Prod, 2020).
